The source of these data is ChEMBL document CHEMBL4342493, “Design and Optimization of 3'-(Imidazo[1,2-a]pyrazin-3-yl)-[1,1'-biphenyl]-3-carboxamides as Selective DDR1 Inhibitors” (ACS Med Chem Lett, 2020).

The target in assay [1] is Dual specificity protein kinase CLK4 (Homo sapiens, UniProt Q9HAZ1). In words: Inhibition of wild-type human partial length CLK4 (R135 to K481 residues) expressed in bacterial expression system assessed as enzyme residual activity at 200 nM after 1 hr by Kinomescan method relative to control.
Assay [2] addresses T1, Dual specificity protein kinase TTK (Homo sapiens, UniProt P33981).
T1 sequence (P33981 whole entry): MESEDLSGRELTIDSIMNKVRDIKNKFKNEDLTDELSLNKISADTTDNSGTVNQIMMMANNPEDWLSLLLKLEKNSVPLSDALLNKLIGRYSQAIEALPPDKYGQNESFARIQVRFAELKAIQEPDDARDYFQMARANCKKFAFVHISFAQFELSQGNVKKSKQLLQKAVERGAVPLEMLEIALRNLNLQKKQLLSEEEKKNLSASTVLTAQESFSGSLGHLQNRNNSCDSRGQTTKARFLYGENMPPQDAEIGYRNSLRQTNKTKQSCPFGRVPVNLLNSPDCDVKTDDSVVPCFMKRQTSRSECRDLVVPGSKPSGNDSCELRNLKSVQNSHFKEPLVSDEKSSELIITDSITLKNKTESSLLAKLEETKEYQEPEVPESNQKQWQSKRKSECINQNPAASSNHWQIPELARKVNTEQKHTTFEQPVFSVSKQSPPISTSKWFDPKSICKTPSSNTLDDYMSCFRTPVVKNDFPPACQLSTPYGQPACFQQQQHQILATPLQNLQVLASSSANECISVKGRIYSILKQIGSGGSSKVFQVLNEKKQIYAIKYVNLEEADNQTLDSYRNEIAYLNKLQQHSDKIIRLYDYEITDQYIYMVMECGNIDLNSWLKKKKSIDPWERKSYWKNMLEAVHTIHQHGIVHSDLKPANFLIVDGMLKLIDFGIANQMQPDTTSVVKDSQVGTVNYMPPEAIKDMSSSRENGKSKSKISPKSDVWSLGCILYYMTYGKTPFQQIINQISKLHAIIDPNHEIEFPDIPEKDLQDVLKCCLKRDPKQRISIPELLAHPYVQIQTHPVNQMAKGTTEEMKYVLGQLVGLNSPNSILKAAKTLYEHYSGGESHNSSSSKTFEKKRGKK
In words: Binding affinity to wild-type human partial length TTK (N505 to V798 residues) expressed in bacterial expression system after 1 hr by Kinomescan method. The essentials:
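KINOMEscan binding; Kd determined for DDR1 and the off-target kinases DDR2, CAMK1D, CLK4 and TTK.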

Assay [3] has as its target T2, Discoidin domain-containing receptor 2 (Homo sapiens, UniProt Q16832).
T2 sequence (Q16832 whole entry): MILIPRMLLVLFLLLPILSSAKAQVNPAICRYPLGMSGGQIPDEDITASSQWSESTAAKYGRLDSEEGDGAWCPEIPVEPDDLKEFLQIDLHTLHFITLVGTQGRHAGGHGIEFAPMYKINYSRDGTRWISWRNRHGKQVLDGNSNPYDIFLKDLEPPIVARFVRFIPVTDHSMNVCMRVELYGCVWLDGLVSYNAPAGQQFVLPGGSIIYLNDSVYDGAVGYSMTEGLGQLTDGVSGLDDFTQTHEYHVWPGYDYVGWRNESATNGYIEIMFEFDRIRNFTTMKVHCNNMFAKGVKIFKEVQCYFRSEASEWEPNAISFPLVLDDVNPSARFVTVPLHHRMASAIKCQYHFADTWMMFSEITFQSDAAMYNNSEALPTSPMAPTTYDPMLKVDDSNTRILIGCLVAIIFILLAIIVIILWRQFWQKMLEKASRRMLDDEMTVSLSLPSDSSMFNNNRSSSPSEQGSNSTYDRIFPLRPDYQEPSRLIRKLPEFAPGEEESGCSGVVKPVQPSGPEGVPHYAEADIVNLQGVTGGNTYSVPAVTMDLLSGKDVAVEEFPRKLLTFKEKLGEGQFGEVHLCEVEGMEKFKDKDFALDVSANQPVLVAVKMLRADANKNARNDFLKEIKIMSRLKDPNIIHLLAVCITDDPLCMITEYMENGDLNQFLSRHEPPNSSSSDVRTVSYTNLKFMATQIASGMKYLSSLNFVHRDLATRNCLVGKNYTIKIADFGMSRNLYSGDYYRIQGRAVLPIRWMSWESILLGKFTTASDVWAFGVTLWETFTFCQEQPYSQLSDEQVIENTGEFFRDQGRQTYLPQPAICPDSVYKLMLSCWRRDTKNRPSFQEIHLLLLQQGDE
In words: Inhibition of recombinant human GST-tagged DDR2 cytoplasmic domain (427 to 855 residues) expressed in baculovirus expression system using Fluorescein-poly GAT as substrate incubated for 1 hr in presence of ATP by LanthaScreen Eu kinase assay. The gist of the method: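 LanthaScreen Eu kinase assay for DDR2; IC50 values are means of three independent experiments, variations <20%.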
(In TR-FRET formats the signal depends on donor and acceptor labels being close together.)

In a further assay the target is Bcr/Abl fusion protein (Homo sapiens, UniProt P00519). In words: Inhibition of human recombinant full length His-tagged Bcr-Abl expressed in baculovirus expression system using tyrosine-2 peptide as substrate after 1 hr in presence of […] ATP by FRET based Z'-LYTE assay. The essentials:
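FRET-based Z′-Lyte kinase assay for Bcr-Abl; IC50 values are means of three independent experiments, variations <20%.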

Assay [4] addresses T3, Discoidin domain-containing receptor 2 (Homo sapiens) (UniProt Q16832).
T3 sequence (whole entry): T2 sequence (Q16832 whole entry)
In words: Inhibition of wild type human partial length DDR2 (V555 to E855 residues) expressed in mammalian expression system assessed as residual enzyme activity at 200 nM after 1 hr by Kinomescan method relative to control.

The test system of assay [5] is NCI-H1299. In words: Antiinvasive activity against human H1299 cells after 24 hrs by crystal violet staining based transwell assay. The class given is functional, cell-based. The essentials: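 H1299 NSCLC cells; transwell invasion assay over 24 h with compound at 1.25, 2.5 and 5.0 μM; invasion expressed relative to blank control.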
The target of assay [6] is T4, Dual specificity protein kinase TTK (Homo sapiens) (UniProt P33981).
T4 sequence (whole entry): T1 sequence (P33981 whole entry)
In words: Inhibition of wild-type human partial length TTK (N505 to V798 residues) expressed in bacterial expression system assessed as enzyme residual activity at 200 nM after 1 hr by Kinomescan method relative to control.

Assay [7] concerns NCI-H1299. The assay can be described thus: Antiproliferative activity against human H1299 cells assessed as reduction in cell viability after 72 hrs by CCK-8 assay. In kind it is functional, cell-based. The following applies: NCI-H1299, 72 h. The essentials: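 CCK-8 proliferation assay in H1299 cells; IC50 derived from dose-response; means of three independent experiments.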
For orientation: Formazan colour is commonly taken as a measure of viable cells.

The species named for another assay is Homo sapiens. In words: Selectivity index, ratio of IC50 for recombinant human GST-tagged DDR2 cytoplasmic domain (427 to 855 residues) expressed in baculovirus expression system to IC50 for recombinant human GST-tagged DDR1 catalytic domain (440 to 876 residues) expressed in baculovirus expression system using Fluorescein-poly GAT as substrate incubated for 1 hr in presence of ATP by LanthaScreen Eu kinase assay. The gist of the method: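 Ratio of DDR2 IC50 to DDR1 IC50. Both kinases were measured by LanthaScreen Eu kinase assay. Each IC50 is the mean of three independent experiments, with variation <20%.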

Each structure is given as a SMILES string. pIC50, pKd: −log10 of the molar value.

Bcr/Abl fusion protein, sequence (P00519 whole entry, the tested form may be a part): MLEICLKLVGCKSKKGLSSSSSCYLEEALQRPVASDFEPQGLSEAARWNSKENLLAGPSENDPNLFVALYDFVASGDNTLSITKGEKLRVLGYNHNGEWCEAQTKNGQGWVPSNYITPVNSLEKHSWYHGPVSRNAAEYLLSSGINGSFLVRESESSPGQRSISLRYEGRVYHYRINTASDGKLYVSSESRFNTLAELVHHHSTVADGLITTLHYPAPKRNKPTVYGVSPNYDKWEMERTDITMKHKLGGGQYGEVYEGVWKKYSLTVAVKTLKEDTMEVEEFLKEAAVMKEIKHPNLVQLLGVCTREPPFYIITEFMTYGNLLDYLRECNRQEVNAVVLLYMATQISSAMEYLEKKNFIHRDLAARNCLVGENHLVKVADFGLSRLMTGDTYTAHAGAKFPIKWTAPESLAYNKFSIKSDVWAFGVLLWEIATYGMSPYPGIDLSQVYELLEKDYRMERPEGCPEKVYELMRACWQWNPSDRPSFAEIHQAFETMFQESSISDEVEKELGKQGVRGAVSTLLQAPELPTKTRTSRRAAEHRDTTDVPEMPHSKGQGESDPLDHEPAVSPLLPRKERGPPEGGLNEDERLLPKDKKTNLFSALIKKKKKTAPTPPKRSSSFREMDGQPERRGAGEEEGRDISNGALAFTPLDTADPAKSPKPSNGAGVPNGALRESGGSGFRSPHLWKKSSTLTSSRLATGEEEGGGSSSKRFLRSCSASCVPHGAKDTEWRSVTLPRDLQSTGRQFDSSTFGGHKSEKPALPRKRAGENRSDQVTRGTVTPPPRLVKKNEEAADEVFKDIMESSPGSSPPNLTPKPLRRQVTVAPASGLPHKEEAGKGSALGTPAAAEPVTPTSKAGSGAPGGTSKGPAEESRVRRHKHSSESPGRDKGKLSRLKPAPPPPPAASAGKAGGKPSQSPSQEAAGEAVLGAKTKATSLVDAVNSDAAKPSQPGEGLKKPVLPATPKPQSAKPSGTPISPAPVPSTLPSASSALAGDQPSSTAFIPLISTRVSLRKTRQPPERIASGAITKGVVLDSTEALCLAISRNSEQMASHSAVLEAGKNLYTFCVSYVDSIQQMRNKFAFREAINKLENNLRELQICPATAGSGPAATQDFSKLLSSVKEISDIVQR
Bcr/Abl fusion protein, sequence (P11274 whole entry, further chain, the tested form may be a part): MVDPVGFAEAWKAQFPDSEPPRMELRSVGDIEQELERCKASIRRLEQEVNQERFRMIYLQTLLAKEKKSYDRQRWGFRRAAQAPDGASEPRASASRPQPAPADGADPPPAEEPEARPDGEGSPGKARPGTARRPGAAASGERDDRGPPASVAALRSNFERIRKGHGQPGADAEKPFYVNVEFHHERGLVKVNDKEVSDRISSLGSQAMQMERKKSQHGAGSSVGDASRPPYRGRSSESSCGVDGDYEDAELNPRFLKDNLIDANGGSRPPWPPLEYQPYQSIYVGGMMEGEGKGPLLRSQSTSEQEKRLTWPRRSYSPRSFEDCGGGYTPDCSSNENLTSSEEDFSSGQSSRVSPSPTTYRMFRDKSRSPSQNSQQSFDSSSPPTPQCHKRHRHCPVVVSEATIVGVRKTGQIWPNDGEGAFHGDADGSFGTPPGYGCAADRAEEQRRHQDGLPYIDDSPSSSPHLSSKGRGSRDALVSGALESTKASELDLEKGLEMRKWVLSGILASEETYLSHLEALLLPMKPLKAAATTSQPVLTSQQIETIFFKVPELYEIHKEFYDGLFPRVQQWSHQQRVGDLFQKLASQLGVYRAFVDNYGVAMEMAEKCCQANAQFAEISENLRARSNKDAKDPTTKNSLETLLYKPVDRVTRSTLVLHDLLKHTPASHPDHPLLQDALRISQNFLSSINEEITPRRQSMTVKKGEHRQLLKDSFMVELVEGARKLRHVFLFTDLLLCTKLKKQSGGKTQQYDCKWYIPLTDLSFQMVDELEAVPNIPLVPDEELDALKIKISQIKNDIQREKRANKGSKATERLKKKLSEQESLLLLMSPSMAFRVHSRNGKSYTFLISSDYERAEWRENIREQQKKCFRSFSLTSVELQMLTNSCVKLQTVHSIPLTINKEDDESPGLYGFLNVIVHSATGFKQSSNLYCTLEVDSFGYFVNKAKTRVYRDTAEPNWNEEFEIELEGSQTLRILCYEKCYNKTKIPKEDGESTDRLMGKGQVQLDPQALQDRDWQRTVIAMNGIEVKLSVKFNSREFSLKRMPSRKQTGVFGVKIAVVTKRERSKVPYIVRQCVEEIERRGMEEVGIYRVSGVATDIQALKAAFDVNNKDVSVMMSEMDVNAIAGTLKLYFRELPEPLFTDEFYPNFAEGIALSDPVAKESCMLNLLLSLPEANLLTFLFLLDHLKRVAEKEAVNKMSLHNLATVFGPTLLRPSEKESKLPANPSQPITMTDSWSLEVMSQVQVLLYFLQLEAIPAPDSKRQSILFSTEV
Dual specificity protein kinase CLK4, sequence (Q9HAZ1 whole entry, looked up, the tested form may be a part): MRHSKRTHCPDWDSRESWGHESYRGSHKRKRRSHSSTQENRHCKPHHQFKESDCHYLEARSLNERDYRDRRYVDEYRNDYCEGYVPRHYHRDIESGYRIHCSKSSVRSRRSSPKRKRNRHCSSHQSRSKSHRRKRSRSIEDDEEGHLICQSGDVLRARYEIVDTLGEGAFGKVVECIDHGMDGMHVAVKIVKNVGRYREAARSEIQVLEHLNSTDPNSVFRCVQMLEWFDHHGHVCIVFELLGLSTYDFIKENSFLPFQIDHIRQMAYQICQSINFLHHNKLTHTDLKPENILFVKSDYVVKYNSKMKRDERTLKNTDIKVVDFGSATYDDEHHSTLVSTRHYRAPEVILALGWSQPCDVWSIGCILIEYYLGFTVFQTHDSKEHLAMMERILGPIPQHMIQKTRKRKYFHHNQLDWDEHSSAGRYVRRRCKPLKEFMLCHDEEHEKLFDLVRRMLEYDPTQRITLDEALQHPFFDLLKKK

By pKd is commonly meant −log10 of the Kd, conventionally taken in molar units. Lower therefore signals a large Kd. What is called pIC50 is the negative decadic logarithm of the IC50, by convention in mol/L. Turning to `CCc1ccc(C(=O)Nc2cc(F)cc(C(F)(F)F)c2)cc1-c1cc(C)cc(-c2cnc3cnccn23)c1`, the Activity in [1] turned out to be 1.8%; in [4], 15%; in assay [6] it was 0%. The pKd in [2] is under 6.00. In addition, the pIC50 in [3] is 5.76; on Bcr/Abl fusion protein, under 5.00; with NCI-H1299 [7] it was 5.18. In addition, the inhibition result with NCI-H1299 [5] was “Dose-dependent effect”. In addition, the Ratio IC50 in the assay listed under Homo sapiens worked out at 73.
